Results reported in article PMC9089800 (RSC Advances, 2018).
Read-outs that look alike come from different tables or passages of the source.

Columns and labels:
MCF7 = experiment: MTT growth inhibition / cytotoxicity assay, MCF7; assay type: cell-based, human
MDA-MB-231 = experiment: MTT growth inhibition / cytotoxicity assay, MDA-MB-231; assay type: cell-based, human
MCF7 cells [1] = experiment: Cell cycle analysis by FACS; assay type: cell-based, human; conditions: MCF7, 24 h; 30 μM of 9, 20 μM of 10
How it was run: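 Cells seeded a day before; treated 24 h with test compound or DMSO vehicle (final DMSO <0.02%). Cells trypsinised, pelleted at 4 °C, fixed overnight at 4 °C in chilled 95% ethanol, and PBS-washed. Stained with propidium iodide plus RNase in PBS/2 mM MgCl2 for 20 min at 37 °C, then acquired by flow cytometry. Three repeats; mean sub-G1 population plotted.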

MCF10A = experiment: cells; assay type: cell-based; conditions: 48 h; for IC50: Homo sapiens, MCF-10A, read-out: IC50 in μM MCF10A
caspase 9 = experiment: Western blot for apoptotic pathway; assay type: cell-based, human; conditions: MCF7, 24 h; 30 μM of 9, 20 μM of 10
How it was run: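 MCF7 cells exposed 24 h to DMSO vehicle or test compound. Lysed 20 min on ice in Tris pH 7.4/EDTA/NaCl/NaF/orthovanadate/0.5% Triton X-100, then cleared at 16000 × g at 4 °C. Protein quantified by Bradford; samples boiled in Laemmli buffer. SDS-PAGE, PVDF transfer, 3% milk/TBST block. Anti-caspase 9 overnight at 4 °C; HRP secondary; chemiluminescent detection.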

MCF7 cells [2] = experiment: DNA fragmentation assay; assay type: cell-based, human; conditions: MCF7, 24 h; 30 μM of 9, 20 μM of 10
MCF7 cells [3] = experiment: Immunostaining; assay type: cell-based, human; conditions: IC50 concentration, 12 hours
How it was run: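 Cells grown overnight as a monolayer on coverslips, then exposed to test compound for 12 h. Fixed in 3.7% formaldehyde for 20 min at room temperature in the dark. Permeabilised with 0.5% Tween-20 for 30 min, then blocked with 3% BSA. Stained 1 h with anti-α-tubulin, then 1 h with Alexa Fluor 594 secondary. DNA counterstained with Hoechst; mounted in DABCO/glycerol.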

[4] = Homo sapiens, MCF7, 48 h, read-out: IC50 in μM MCF7, MTT, 48 h, 0–100 μM
[5] = read-out: IC50 in μM MCF7, MTT, 48 h, 0–100 μM

Structure (SMILES) | IC50 (MCF7; [4]) | IC50 in μM MCF7 (MCF7; MTT, 48 h, 0–100 μM) | IC50 in μM MDA-MB-231 (MDA-MB-231; 48 h, 0–100 μM) | IC50 (MCF7; [5]) | apoptotic (sub-G1) population (MCF7 cells [1]) | IC50 (MCF10A) | IC50 (MDA-MB-231; read-out: IC50 in μM MDA-MB-231, 48 h, 0–100 μM) | apoptotic pathway (caspase 9 immunoblot) (caspase 9) | cytotoxic effect on normal breast epithelial MCF10A cells (in words) (MCF10A; MTT) | fragmentation of genomic DNA (ladder on agarose gel) (MCF7 cells [2]) | DNA fragmentation by Hoechst staining, tubulin morphology (MCF7 cells [3])
C=C1[C@@H]2[C@H]3OC(=O)C(=C)[C@@H]3CCC(=C)[C@@H]2C[C@@H]1O [Compound 2, Zaluzanin C] | > 100 µM | inactive | inactive |  |  |  |  |  |  |  | 
C=C1[C@@H]2[C@H]3OC(=O)[C@@H](CN4CCC(O)CC4)[C@@H]3CCC(=C)[C@@H]2C[C@@H]1O [Compound 14, (3R,3aS,6aR,8S,9aR,9bS)-8-Hydroxy-3-((4-hydroxypiperidin-1-yl)methyl)-6,9-di-methylenedecahydroazuleno[4,5-b]furan-2(3H)-one] | < 50 µM |  |  | 40 ± 2.16 µM | induced apoptosis to a lesser extent | > 50 µM | 25 ± 2.3 µM |  |  |  | 
C=C1[C@@H]2[C@H]3OC(=O)[C@@H](CN[C@H](C)c4cccc5ccccc45)[C@@H]3CCC(=C)[C@@H]2C[C@@H]1OC(C)=O [Compound 9, (3R,3aS,6aR,8S,9aR,9bS)-6,9-Dimethylene-3-((((R)-1-(naphthalen-1-yl)ethyl)amino)methyl)-2-oxododecahydroazuleno[4,5-b]furan-8-yl acetate] | < 50 µM |  |  | 30 ± 0.7 µM | significantly increased the apoptotic populations | 42 ± 4.1 µM |  | cleavage of caspase 9 | potent cytotoxic effect | substantial fragmented DNA ladder | fragmented DNA
